Data as given in the EternaBench riboswitch data.

Test system: MS2 coat protein
Assay: apparent Kd, MS2 coat protein; higher = weaker binding; RNA-MaP array; FMN 200 µM where present
Summary of the method: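 Stalled E. coli RNA polymerase produced the designs on Illumina sequencing-chip clusters. SNAP-549-labelled MS2 coat protein was added from 0.7 or 1.5 nM, doubling to 3 µM, without and then with constant ligand, in 100 mM Tris-HCl pH 7.5, 80 mM KCl, 4 mM MgCl2, BSA, DTT, yeast tRNA and Tween-20. The apparent Kd is the median of filtered per-cluster fits of green signal normalised to red-channel RNA signal and control-cluster median Fmax.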

[1] = designed as: OFF switch for flavin mononucleotide, no ligand
[2] = ligand present: flavin mononucleotide, designed as: OFF switch for flavin mononucleotide
[3] = designed as: ON switch for flavin mononucleotide, no ligand
[4] = ligand present: flavin mononucleotide, designed as: ON switch for flavin mononucleotide

Sequence | apparent Kd [1] [nM] | apparent Kd [2] [nM] | apparent Kd [3] [nM] | apparent Kd [4] [nM]
GCGUCAGAAUUAAUUGUGACAAGCAGAAGGCUAUAUCUUAUGUUAGACAUGAGGAUCACCCAUGUAGAGGAUAUGCAGUUACAC | 7.87 | 14.2 |  | 
GGGUACAUCGGAGGAUAUCAUGUAAAUACAUGAGGAUCACCCAUGUCGAUGGAGUCAUCGGAGAUUGAGAAGGCCGAUGUACCG |  |  | 14 | 5.75
CACCGUAACAGAGGAUAUGAUACAUGAGGAUCACCCAUGUAAUAAAUGAGAAUUUCGAAUGUACCUCAGAAGGCUGGAACCGGC | 45.7 | 96.6 |  | 
AGGGUGGGCUCAGGAUAUCAGGAAGAGAUGUGGACAUGAGGAUCACCCAUGUACCAGUGUUGUUAUGAGAAGGGAGAUACUGUA |  |  | 52.3 | 28.8
GGGUACAUAGGAGGAUAUCAUGUAAAUACAUGAGGAUCACCCAUGUCGAUGGAGACAUCGGAGAUUGAGAAGGCCGAUGUACCG |  |  | 240 | 10.6
CAUUUCAUGUCAGGAUAUCCGCGCAGCUUCACGCACGAUAUAAGGGAGCUUGGAGAAGGGACAUGAGGAUCACCCAUGUGCCUC | 10.9 | 26 |  | 
AAAACUGCUCAGGAUAUUUGUGUGUCAGGGCAUAAAGAAGGGAGCACAUGAGGAUCACCCAUGUGUUGGGUUCC | 98.5 | 149 |  | 
GCCAACGCAUGAGGAUAUGCUCCCGUUUCGGGAGCAGAAGGCAUGUCAUAAGACAUGAGGAUCACCCAUGUAGUUAAGAUGGCA |  |  | 474 | 20.1
AGGGAUAAAGGAUAUACAUGAGGAUCACCCAUGUUGAGGAAAGUGAGAGGUGGCGAUAGUAGAAGGUUAGGUGG | 92.6 | 70.1 |  | 
AGUUGAAAUACAGGAUAUAUAUUAUUUUUAUUUAUAGAAGGGUAAUCACAUGAGGAUCACCCAUGUAUAUACGAGGAAGAAGAG |  |  | 292 | 263
AUCAGCUCGUCAGGAUAUACGUCACUGCGUCAGCAGUGUGGUAAGAUCACAUGAGGAUCACCCAUGUAGAAGGGACGCGCUGAU | 13.3 | 226 |  | 
GCAUGCAAGUAGAAGGACGGAUAUUUUGAAAACGUAGGAUAUACAGAAUCAUAUCCACAAGGUAACAUGAGGAUCACCCAUGUA | 10.5 | 9.58 |  | 
UUGGACGUCGUAGGAUAUGUAGGACAUUCCUACAUGAGGAUCACCCAUGUUGACAUGGAAGAAGGACAGAAGGACGAUGUCCAU |  |  | 152 | 10.6
GAUUGACAUGAGGAUCACCCAUGUGAGGAUAUCGGCUGGACCGUGUUGGCUUCCGUCUCGAGAAGGCGCAUAGG | 16 | 23.3 |  | 
GCCAAGGUACAGAAGGGACUACAUGAGGAUCACCCAUGUGUUUCUGCACGUAAAUGAUACAGUGGUCAGGAUAUGUGCUCCAAA | 9.49 | 25.8 |  | 
GUGGUCAGACAUGAGGAUCACCCAUGUGGAAUAAAUAACAGACAGGAUAUAUAAUAUAGGAUAUAGUAGAAGGGUCGAUUGGUG |  |  | 81.9 | 85.8
AAGCAGGUAAUAAAGUAGAAAUACAUGAGGAUCACCCAUGUAUAGGAUAUCGUCAGGAAUACUGACGAGAAGGAUACAUCCUGC | 15.3 | 18.6 |  | 
UCGCUCCGUGUAGGAUAUCGCCGUUCUAUUCGGCGAGAAGGACAUGAGGAUCACCCAUGUAUGUUAUUAUCACGCGUGGCGCAA | 16 | 19.1 |  | 
GGUAGAAACAUUAACAUGAGGAUCACCCAUGUCAAAAGAAAUGAGGAUAUCGUCUACAAUGUAUAUGAGAAGGCAUGGUCUGCC |  |  | 20.2 | 14.6
AGUGUCAUCGAGAAGGCCUCAACAUGAGGAUCACCCAUGUUGCAAAAUGGGAGGAUAUCAAAACUACAGCUACGUUUCGUAGCA |  |  | 69.1 | 9.44
UCUCAGUGAGGAUAUGCCAGGGACUAAUUCGUCCACCCGUCGCAGAAGGCACAUGAGGAUCACCCAUGUGGAUG | 109 | 54.5 |  | 
GGUACUAUCACAGGAUAUGCUUUCCUUUGGGAAGCAGAAGGGUGUAACAUGAGGAUCACCCAUGUGGUGCCAGGGCGCGAGCCC |  |  | 137 | 16.7
GCACCUGCGUAGAAGGUACUAUAUAAUGCAGUGUAAGGAUAUACAUACAUGAGGAUCACCCAUGUAAAUGGAAUUUGCAGGUGC |  |  | 12.2 | 10.3
CUGAGCCUAGGAUAUACUGGCUGUAAGCUUGAUGCCUGCACACAUGAGGAUCACCCAUGUAGAAGGAGGCCAGG | 17.2 | 21.1 |  | 
